Where a SMILES comes first, the peptide text is derived from it. The star is where a group is joined. Cbz = O=C(OCc1ccccc1)*
Molecular target: Her3 (Homo sapiens, UniProt P21860)
Test: Western blot of Her3 level in PC9 GR4 cells
Format: cell-based
Settings: combination with TX2-121-1 (0.5 μM), 116-9e 1.0 μM, 17-AAG 0.1 μM
Summary of the method: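 Serum-starved PC9 GR4 cells were treated with test compounds, then stimulated for 30 min with 100 ng/ml NRG. Cells were lysed in Tris/NaCl/EDTA/1% NP-40 buffer with phosphatase and protease inhibitors, and protein was normalised by BCA. Lysates were resolved on 4–12% SDS-PAGE and PVDF blots were probed for p-Her3, Her3, p-Akt (Ser473), Akt, p-Erk1/2 (Thr202/Tyr204) and Erk1/2.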

Chain of Her3 (P21860 20-1342): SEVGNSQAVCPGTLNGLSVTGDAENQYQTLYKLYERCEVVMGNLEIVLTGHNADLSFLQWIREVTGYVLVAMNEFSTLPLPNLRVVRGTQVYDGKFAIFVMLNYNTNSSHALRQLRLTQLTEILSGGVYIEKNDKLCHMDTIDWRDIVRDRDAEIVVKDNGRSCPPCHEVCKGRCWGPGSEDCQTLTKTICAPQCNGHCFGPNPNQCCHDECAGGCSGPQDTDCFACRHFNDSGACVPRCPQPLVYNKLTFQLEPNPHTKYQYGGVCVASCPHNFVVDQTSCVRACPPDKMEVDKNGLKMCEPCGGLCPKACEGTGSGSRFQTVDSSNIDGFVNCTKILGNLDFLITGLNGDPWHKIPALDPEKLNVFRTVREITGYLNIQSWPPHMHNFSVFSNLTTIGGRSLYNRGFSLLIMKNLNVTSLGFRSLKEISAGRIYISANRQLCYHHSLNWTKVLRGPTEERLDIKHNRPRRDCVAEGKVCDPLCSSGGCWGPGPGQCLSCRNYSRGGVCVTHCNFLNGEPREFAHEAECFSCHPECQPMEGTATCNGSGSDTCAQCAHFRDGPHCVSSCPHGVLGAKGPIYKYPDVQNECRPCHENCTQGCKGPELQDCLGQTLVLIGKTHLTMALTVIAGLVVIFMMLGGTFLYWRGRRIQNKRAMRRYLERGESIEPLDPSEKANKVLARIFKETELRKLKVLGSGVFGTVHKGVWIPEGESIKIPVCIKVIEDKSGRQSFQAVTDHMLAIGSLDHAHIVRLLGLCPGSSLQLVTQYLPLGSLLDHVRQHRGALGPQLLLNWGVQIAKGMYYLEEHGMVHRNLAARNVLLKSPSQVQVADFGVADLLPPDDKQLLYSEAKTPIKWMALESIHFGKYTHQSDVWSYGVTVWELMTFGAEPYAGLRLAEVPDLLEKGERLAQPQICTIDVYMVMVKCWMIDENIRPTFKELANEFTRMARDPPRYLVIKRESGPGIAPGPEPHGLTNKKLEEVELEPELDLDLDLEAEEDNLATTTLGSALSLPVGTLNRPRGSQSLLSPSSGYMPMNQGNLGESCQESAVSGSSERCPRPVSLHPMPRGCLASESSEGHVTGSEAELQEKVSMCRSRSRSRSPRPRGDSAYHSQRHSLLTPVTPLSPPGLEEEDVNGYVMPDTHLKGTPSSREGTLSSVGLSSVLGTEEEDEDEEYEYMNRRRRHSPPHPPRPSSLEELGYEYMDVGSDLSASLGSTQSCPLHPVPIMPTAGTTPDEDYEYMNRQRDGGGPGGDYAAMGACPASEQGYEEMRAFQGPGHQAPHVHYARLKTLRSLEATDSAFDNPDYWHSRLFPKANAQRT

SMILES | effect on TX2-121-1 induced Her3 degradation
C=CCNC1=C2C[C@@H](C)C[C@H](OC)[C@H](O)[C@@H](C)/C=C(\C)[C@H](OC(N)=O)[C@@H](OC)/C=C\C=C(/C)C(=O)NC(=CC1=O)C2=O [17-AAG, 17-N-allylamino-17-demethoxygeldanamycin] | enhanced degradation of Her3
CC1=C(C(=O)OCc2ccccc2)C(c2ccc(-c3ccccc3)cc2)NC(=O)N1CCCCCC(=O)O (stereo not drawn) [116-9e, 4-[1,1′-biphenyl]-4-yl-3,4-dihydro-6-methyl-2-oxo-5-[(phenylmethoxy)carbonyl]-1(2H)-pyrimidinehexanoic acid] | enhanced degradation of Her3
CC(C)C[C@@H](C=O)NC(=O)[C@H](CC(C)C)NC(=O)[C@H](CC(C)C)NC(=O)OCc1ccccc1 [MG132] (Cbz-Leu-Leu-Leu-aldehyde) | diminished
